Data on 5 molecules can be found in publication PMC6745485 (Heliyon, 2019).

The target of data set [1] is T1, rat CAR (Rattus norvegicus, UniProt Q9QUS1).
T1 sequence (Q9QUS1 1-358): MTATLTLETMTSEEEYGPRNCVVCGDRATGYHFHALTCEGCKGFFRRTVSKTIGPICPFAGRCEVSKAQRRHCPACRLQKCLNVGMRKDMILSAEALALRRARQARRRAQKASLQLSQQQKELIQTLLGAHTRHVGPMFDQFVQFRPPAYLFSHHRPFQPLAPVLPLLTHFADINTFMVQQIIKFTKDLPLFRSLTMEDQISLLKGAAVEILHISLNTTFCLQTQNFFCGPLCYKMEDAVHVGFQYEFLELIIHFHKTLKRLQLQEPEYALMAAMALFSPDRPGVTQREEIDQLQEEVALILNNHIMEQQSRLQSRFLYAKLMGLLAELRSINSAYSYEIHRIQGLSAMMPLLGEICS
As to conditions: ref Omiecinski et al., 2011a; cited from earlier work.

The test system of a further data set is mouse CAR. As to conditions: cited from earlier work.
A further data set addresses T2, rat PPARα (Rattus norvegicus, UniProt P37230).
T2 sequence (P37230 1-468): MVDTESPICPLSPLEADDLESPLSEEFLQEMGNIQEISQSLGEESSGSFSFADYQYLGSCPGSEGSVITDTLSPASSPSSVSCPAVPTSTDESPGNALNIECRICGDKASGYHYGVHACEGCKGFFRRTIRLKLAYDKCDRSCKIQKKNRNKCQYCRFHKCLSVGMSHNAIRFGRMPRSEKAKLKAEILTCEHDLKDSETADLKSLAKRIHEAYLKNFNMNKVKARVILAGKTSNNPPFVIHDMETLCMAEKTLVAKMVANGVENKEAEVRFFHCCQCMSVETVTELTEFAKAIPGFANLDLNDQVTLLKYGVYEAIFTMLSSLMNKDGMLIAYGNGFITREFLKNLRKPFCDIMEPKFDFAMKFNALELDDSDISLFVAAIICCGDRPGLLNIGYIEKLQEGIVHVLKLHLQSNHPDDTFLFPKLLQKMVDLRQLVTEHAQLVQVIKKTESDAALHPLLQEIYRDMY
In words: Rat PPARα reporter gene assay in COS-1 cells. As to conditions: concentration showing 20% of the agonistic activity of 30 μM BZF; ±SD. It is filed as cell-based. For orientation: A reporter such as luciferase makes a cellular process visible.

Data set [2] deals with T1, rat CAR. In words: Rat CAR reporter gene assay in COS-1 cells. The class given is cell-based. As to conditions: for Agonistic activity REC20 CAR: concentration showing 20% of the agonistic activity of 30 μM artemisinin; for Agonistic activity REC20 CAR / Inverse agonistic activity RIC20 CAR: ±SD; for Inverse agonistic activity RIC20 CAR: concentration showing 80% of the activity of the vehicle control.

The subject of the next data set is human CAR. As to conditions: cited from earlier work.
In data set [3] the target is T3, rat PXR (Rattus norvegicus, UniProt Q9R1A7).
T3 sequence (Q9R1A7 1-431): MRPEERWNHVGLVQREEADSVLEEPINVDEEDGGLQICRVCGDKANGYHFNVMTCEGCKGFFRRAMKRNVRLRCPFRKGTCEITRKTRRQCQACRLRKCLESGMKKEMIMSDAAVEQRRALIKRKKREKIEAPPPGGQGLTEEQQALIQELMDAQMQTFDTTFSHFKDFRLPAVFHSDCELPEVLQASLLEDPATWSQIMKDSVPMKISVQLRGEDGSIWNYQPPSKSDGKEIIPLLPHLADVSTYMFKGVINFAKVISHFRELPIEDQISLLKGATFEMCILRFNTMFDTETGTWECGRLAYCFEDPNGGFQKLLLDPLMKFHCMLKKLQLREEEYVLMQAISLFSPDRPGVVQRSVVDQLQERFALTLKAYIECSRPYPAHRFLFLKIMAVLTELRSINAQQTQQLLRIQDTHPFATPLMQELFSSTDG
In words: Rat PXR reporter gene assay in COS-1 cells. It is filed as cell-based. As to conditions: for Agonistic activity REC20 PXR: concentration showing 20% of the agonistic activity of 1 μM PCN, ±SD. The gist of the method: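 COS-1 cells (1×10^4/well) co-transfected with rat PXR expression, reporter and Renilla control plasmids via jetPEI. After 24 h, test compound or 0.1% DMSO added in serum-free D-MEM for 24 h. Dual-luciferase read-out, firefly normalized to Renilla, fold vs vehicle. REC20: concentration reaching 20% of 1 μM PCN activity. Mean ± SD, ≥3 experiments in duplicate; Dunnett's test.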

Data set [4] has as its target T1, rat CAR. It is filed as cell-based. As to conditions: 3–10 μM. The gist of the method:
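Microsomal mix: NADPH-generating system plus PB/MC-induced male SD rat liver microsomes (60 mg protein) in pH 7.4 phosphate, 30 min, 37 °C; boiled-microsome control. Extracts dried, redissolved in DMSO, diluted into serum-free medium. CAR-transfected COS-1 cells dosed 12 h after transfection, 24 h exposure. Firefly/Renilla luciferase read as fold vs vehicle; 3 experiments, Student's t-test vs boiled.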

Data set [5] has as its target T3, rat PXR. It is filed as cell-based. As to conditions: microsomes of PB- and MC-treated rats, NADPH, vs boiled microsomes. The gist of the method:
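Test compound (1 μmol) incubated 30 min at 37 °C in 0.1 M K,Na-phosphate pH 7.4. Mix held an NADPH-generating system and liver microsomes (60 mg protein) from male SD rats given PB 80 mg/kg i.p. plus MC 25 mg/kg p.o. daily for 3 d. Boiled microsomes were the control. Ethyl acetate extract went into DMSO and onto transfected COS-1 cells for 24 h. Normalized firefly/Renilla fold vs vehicle; n=3, t-test.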

For the next data set, the system named is mouse PPARα. As to conditions: among 12 pyrethroid pesticides; ref Takeuchi et al., 2006; cited from earlier work.

“And” between values parts separate entries of the source, which are not always exact repeats. Identical values can stand only once. “Also recorded” adds a separate entry of the source. Like-named read-outs stand apart in the source and are kept apart here.

`Clc1ccc(-c2nc3sccn3c2C=NOCc2ccc(Cl)c(Cl)c2)cc1` [CITCO, 6-(4-chlorophenyl)imidazo[2,1-b][1,3]thiazole-5-carbaldehyde O-(3,4-dichlorobenzyl)oxime]: the “Rat CAR activity” value at rat CAR [1] was “inactive toward rat CAR”.
Turning to `Clc1cnc(Oc2ccc(Oc3ncc(Cl)cc3Cl)cc2)c(Cl)c1` [TCPOBOP, 1,4-bis[2-(3,5-dichloropyridyloxy)]benzene], the “Rat CAR activity” value on rat CAR [1] is “inactive toward rat CAR”.
Regarding `CC1(C)C(C=C(Cl)Cl)C1C(=O)OC(C#N)c1cccc(Oc2ccccc2)c1` (centres unmarked) [cypermethrin], the “Mouse CAR agonistic activity” value with mouse CAR (ref Baldwin and Roling (2009)) is recorded as “agonists”. Moreover, the “Agonistic activity REC20 PPARα” value at rat PPARα was “- ^c (No effect (REC20 > 30 μM))”. The “Agonistic activity REC20 CAR” value on rat CAR [2] is “- ^c (No effect (REC20 > 30 μM))”. At rat CAR [2], the “Inverse agonistic activity RIC20 CAR” value is “- ^c (No effect (REC20 > 30 μM))”. For the same molecule, the “Human CAR agonistic activity” value with human CAR (ref Baldwin and Roling (2009)) is reported as “agonists”. Further, the results for the “PXR activity, fold compared with the control” value on rat PXR [3] (1 μM or lower) and on rat PXR [3] (concentration range 1–30 μM) were “about 2 fold” and “about 3 fold”, respectively. In addition, the “Agonistic activity REC20 PXR” value at rat PXR [3] is 0.468 ± 0.0267 µM.
On to `CC(C)C(C(=O)OC(C#N)c1cccc(Oc2ccccc2)c1)c1ccc(Cl)cc1` (centres unmarked) [fenvalerate], for which the “Mouse CAR agonistic activity” value in the data set on mouse CAR (ref Abass et al. (2012)) was “not mouse CAR”; in the data set on mouse CAR (ref Baldwin and Roling (2009)), “agonists”. On rat PPARα, the “Agonistic activity REC20 PPARα” value is listed as “- ^c (No effect (REC20 > 30 μM))”. Further, at rat CAR [2] (artemisinin 10 μM, test compound 0.1–30 μM), the “Effect on CAR activation induced by artemisinin” value is recorded as “significantly inhibited CAR activation by artemisinin”. The “Agonistic activity REC20 CAR” value at rat CAR [2] is recorded as “- ^c (No effect (REC20 > 30 μM))”. Also, at rat CAR [2], the “Inverse agonistic activity RIC20 CAR” value was 0.846 µM and 0.846 ± 0.394 µM. Moreover, the “CAR inverse agonistic activity (in words)” value at rat CAR [2] (up to 30 μM) is “showed CAR inverse agonistic activity”. Moreover, the “Change of CAR inverse agonistic activity after incubation with liver microsomes” value at rat CAR [4] is listed as “tended to decrease”. Further, the “Change of PXR activity upon incubation with rat liver microsomes” value on rat PXR [5] was “markedly decreased; also recorded: significantly decreased”. The “Human CAR agonistic activity” value in the data set on human CAR (ref Abass et al. (2012)) is reported as “possessed agonistic activity”; in the data set on human CAR (ref Baldwin and Roling (2009)), “agonists”. In addition, the “Agonistic activity REC20 PXR” value at rat PXR [3] amounted to 0.617 ± 0.138 µM.
Turning to pyrethrin, the “Mouse PPARα activation” value in the data set with mouse PPARα is “activated mouse PPARα”.
